Sampled rows, rich in hits. Any-hit rate of the full collection: about 3.1%.
hERG protect – shields human hERG channel from block by proarrhythmic agents; CHO-hERG, FluxOR thallium flux, dofetilide IC70 present; activation (rescue from dofetilide block), less the hit threshold, % at 10 µM; 310,000 compounds, 0.51% hits; AID 1511;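 active = activation above the mean of controls blocked by dofetilide plus 5 SD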;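 also: thallium influx through hERG after potassium depolarization seen as dye fluorescence rise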
KCNQ1 inh – human KCNQ1 channel inhibition. 310,000 compounds, 1.3% hits. P51787. B-score at 10 µM. CHO-K1 KCNQ1, FluxOR thallium flux fluorescence; active compounds read high;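 active = compounds whose thallium flux B-score, printed positive for inhibition, exceeds three library SD while starting fluorescence stays within three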;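 also: channel opened by potassium depolarization with thallium stimulus after 20 min compound exposure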
KCNK3 block – human KCNK3 channel inhibition, primary screen. B-score at 10 µM. CHO-KCNK3 thallium flux, FluxOR fluorescence; active compounds read low. 340,000 compounds, 0.84% hits. O14649. AID 602410;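 active = B-score under library mean minus 4 SD, starting fluorescence ratio at most library mean plus 5 SD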;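 also: more negative B-score means stronger inhibition of thallium flux through KCNK3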
KCNK9 block – inhibitors of human KCNK9 two-pore domain potassium channel. Q9NPC2. HEK293 KCNK9, FluxOR thallium flux fluorescence; active compounds read low. B-score at 10 µM. 310,000 compounds, 1.2% hits. AID 488922;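 active = ratio B-score over 3 SD below the library mean, with starting fluorescence within 5 SD of its mean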;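 also: negative B-score means less thallium flux so channel inhibition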
Target sequence (Q9NPC2 whole entry, looked up, the tested form may be a part): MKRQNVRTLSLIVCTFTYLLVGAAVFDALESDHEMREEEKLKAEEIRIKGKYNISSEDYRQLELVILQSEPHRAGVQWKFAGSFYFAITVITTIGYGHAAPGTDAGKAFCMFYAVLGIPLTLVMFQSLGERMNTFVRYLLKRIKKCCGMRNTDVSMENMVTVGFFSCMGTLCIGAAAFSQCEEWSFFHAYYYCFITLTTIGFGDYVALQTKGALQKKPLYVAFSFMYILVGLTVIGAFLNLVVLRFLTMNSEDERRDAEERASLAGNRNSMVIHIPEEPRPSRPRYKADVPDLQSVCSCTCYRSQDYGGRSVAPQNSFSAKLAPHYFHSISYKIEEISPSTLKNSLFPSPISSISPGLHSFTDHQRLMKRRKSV
KCNQ1 pot – potentiates or activates the human KCNQ1 potassium channel; 310,000 compounds, 0.35% hits; P51787; B-score at 10 µM; CHO-K1 KCNQ1, thallium flux FluxOR fluorescence; active compounds read high;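 active = fluorescence ratio B-score, a plate-corrected score, at least three library SD, with initial intensity B-score within 5 SD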
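System: CHO-K1 cells stably expressing KCNQ1 / Medium: assay buffer for compound exposure, DMSO matched across wells / Reagent: thallium- and potassium-containing depolarizing buffer / Compound: one concentration, matched DMSO / Incubation: 20 min compound pretreatment at room temperature / Measured by: kinetic FluxOR fluorescence, 10 s baseline plus 110 s post-stimulus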
KCNQ1 block val – confirmation of human KCNQ1 potassium channel inhibitors. shares compounds with KCNQ1 inh. KCNQ1 cell line, FluxOR thallium flux fluorescence. inhibition, % at 10 µM. 1,600 compounds, 93% hits;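 active = primary screen active, with duplicate mean exceeding buffer control mean plus 3 SD of buffer wells, cut at about 28% in these data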;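 also: 0% = buffer control ratio and 100% = XE991 inhibitor control ratio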
CHO KCNQ1 ctr – counter-screen for KCNQ1 inhibitors: effect in parental CHO cells | fluorescence ratio (Tl flux) at 10 µM | 1,600 compounds, 21% hits | parental CHO-K1, FluxOR thallium flux fluorescence ratio; active compounds read low; zero means no signal rise above baseline | AID 588366 | shares compounds with KCNQ1 inh;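 active = mean of duplicate thallium-flux fluorescence ratios in parental host cells more than 5 SD below the buffer control mean, cut at about 0.38 in these data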;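 also: ratio is peak minus minimum fluorescence divided by baseline fluorescence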
KCNQ1 APC inh – blocks human KCNQ1 current in automated patch clamp; 490 compounds, 20% hits; KCNQ1-CHO cells; calls only at 10 µM; shares compounds with KCNQ1 inh; AID 624120;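 active = KCNQ1 current drop exceeding 3 SD of negative control wells, seen in both duplicate runs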;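 also: steady state current during a 2 s step from -80 to +40 mV; negative values mean current inhibition and positive values mean potentiation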
KCNQ2 inh – KCNQ1 inhibitor that also blocks rat KCNQ2 channel; shares compounds with KCNQ1 inh; KCNQ2 cells, FluxOR thallium flux fluorescence; inhibition, % at 10 µM; 1,600 compounds, 71% hits; AID 651746;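 active = mean percent inhibition of the KCNQ2 thallium signal more than 5 SD above the buffer-only control wells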;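 also: KCNQ2 expressed in CHO cells; 0% = buffer control wells and 100% = XE-991 inhibitor control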
KCNQ1-KCNE1 inh – selectivity of KCNQ1 inhibitors: inhibition of human KCNQ1/KCNE1 channel; 1,600 compounds, 77% hits; KCNQ1/KCNE1 cells, FluxOR thallium flux fluorescence; inhibition, % at 10 µM; shares compounds with KCNQ1 inh; AID 652147;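 active = mean percent inhibition of duplicate wells above the buffer-only control mean plus 3 SD of those controls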;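 also: 0% = buffer only wells and 100% = XE-991 inhibitor control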
Starred values were filed as active, the others as inactive; i = inactive; x = no result given; + = active, no number.

SMILES | hERG protect | KCNQ1 inh | KCNK3 block | KCNK9 block | KCNQ1 pot | KCNQ1 block val | CHO KCNQ1 ctr | KCNQ2 inh | KCNQ1-KCNE1 inh | others
COc1ccc(/C=N/NC(=O)c2cc3c(ccc4ccccc43)o2)c(OC)c1 | -22.7 | 18* | i | i | i | 82.5* | 0.434 | 63.7%* | 170.5%*
Cc1ccc(/C=C2\Sc3ccccc3C2=O)s1 | -16.6 | i | i | i | i | x | x | x | x
CCC(C(=O)NC1CCCC1)N(Cc1ccc2c(c1)OCO2)C(=O)c1snc(C(N)=O)c1N (configuration not stated) | -13.1 | i | i | i | i | x | x | x | x
CSc1ccc(CN(C)C(C)C(=O)Nc2ccc(F)c(F)c2F)cc1 (configuration not stated) | -20.8 | i | i | i | i | x | x | x | x
Cc1ccc(S(=O)(=O)c2ccc(Oc3cccc(C)c3)cc2)cc1 | -15.9 | 8* | i | i | i | 111.5* | 0.414 | 108.0%* | 114.5%* | KCNQ1 APC inh=i
Cc1ccc(/C=N/N2C(=S)SC(C)(C)C2N(O)C(=O)Nc2ccc([N+](=O)[O-])cc2)cc1 (configuration not stated) | -8.6 | i | i | i | i | x | x | x | x
O=C(Nc1cc(Cl)ccc1N1CCOCC1)c1ccc2c(c1)OCCO2 | -6.1 | 12* | i | i | i | 68.0* | 0.461 | 82.7%* | 52.0%*
C=CCn1c(NCc2cc(C)ccc2O)nc2ccccc21 | -6.9 | i | i | i | i | x | x | x | x
CC(=O)OCC1=C(C(=O)O)N2C(=O)C(NC(=O)c3ccc(COc4cccc(Cl)c4Cl)o3)C2SC1 (configuration not stated) | -6.1 | i | i | i | i | x | x | x | x
CCc1noc(C)c1C(=O)N1CCCSC1=Nc1ccccc1 | -9.2 | 8* | i | i | i | 101.0* | 0.47 | 59.3%* | 66.0%* | KCNQ1 APC inh=+
CC(=O)NC(c1ccc2ccccc2c1)c1ccc2cccnc2c1O (configuration not stated) | -2.6 | i | i | i | i | x | x | x | x
COc1ccc(CCN2C(=O)c3[nH]nc(-c4ccccc4O)c3C2c2cccc(Cl)c2)cc1 (configuration not stated) | -3.5 | 9* | i | i | i | 109.0* | 0.458 | 90.3%* | 139.5%* | KCNQ1 APC inh=+
Cn1cc(CNCc2ccc(OC(F)(F)F)cc2)c(-c2ccc3c(c2)OCCO3)n1 | -20.0 | 10* | i | i | i | 124.0* | 0.493 | 111.7%* | 60.0%* | KCNQ1 APC inh=i
CCOC(=O)c1cc(C#N)c(Oc2ccccc2)nc1-c1ccccc1 | -3.0 | 7* | i | i | i | 88.0* | 0.329* | 112.0%* | 96.5%*
CCC(C)n1c(NC(=O)c2ccccc2)c(C#N)c2nc3ccccc3nc21 (configuration not stated) | -15.3 | 8* | i | i | i | 82.0* | 0.439 | 63.7%* | i
Cc1cc(C)cc(NC(=O)Cn2c(=O)oc3cc(S(=O)(=O)N4CC(C)CC(C)C4)ccc32)c1 (configuration not stated) | -10.7 | 7* | i | i | i | 37.0* | 0.471 | 66.7%* | i
CC1=Nc2ccccc2/C1=C/c1c(N)n2c(S(=O)(=O)CC(C)C)nsc2nc1=O | -1.7 | i | i | i | i | x | x | x | x
Cc1cc(Cl)ccc1OC(C)C(=O)Nc1ccc(C(=O)Nc2ccccc2C(=O)O)cc1 (configuration not stated) | -34.1 | 9* | i | i | i | 94.0* | 0.453 | i | 80.5%* | KCNQ1 APC inh=i
CN1/C(=C/c2cccc[n+]2CCO)Sc2ccccc21 | -4.1 | i | i | i | i | x | x | x | x
O=C(CSc1ccccc1)N(c1ccc(Br)cc1)c1nccs1 | -7.8 | i | i | i | i | x | x | x | x
Oc1ccc2nnc3c(Br)cnn3c2c1 | -44.0 | 24* | i | i | i | + | 0.042* | i | i
O=C(N/N=C/c1sc(N2CCOCC2)nc1-c1ccccc1)c1ccccc1Cl | -4.2 | i | i | i | i | x | x | x | x
CN(c1ccccc1)S(=O)(=O)c1ccc(C(=O)OCC(=O)NCc2cccs2)cc1 | -11.6 | 6* | i | i | i | 38.5* | 0.469 | 69.3%* | i
c1ccc(CN2CCN(c3ncnc4c3[nH]c3ccccc34)CC2)cc1 | -27.8 | 7* | i | i | i | 131.5* | 0.445 | 120.3%* | 81.5%*
CCOc1ccc(NS(=O)(=O)c2ccc(C(=O)N(C)CC(=O)Nc3cccc(OC)c3)cc2)cc1 | x | x | i | x | x | x | x | x | x
SMILES | hERG protect | KCNQ1 inh | KCNK3 block | KCNK9 block | KCNQ1 pot | KCNQ1 block val | CHO KCNQ1 ctr | KCNQ2 inh | KCNQ1-KCNE1 inh | others
COc1cccc(N2CCN(c3ncnc4c3[nH]c3ccccc34)CC2C)c1 (configuration not stated) | -34.8 | 12* | x | i | i | 142.5* | 0.317* | 123.7%* | +
Nc1nc(Cl)cc(N2CCC(c3cc(-c4ccc(Cl)cc4Cl)n[nH]3)CC2)n1 | -14.8 | 6* | i | i | i | 135.5* | 0.369* | 112.7%* | 174.5%*
Cc1ccc(OCc2cc(C(=O)N3CCC(Oc4cccnc4)CC3)no2)cc1C | -12.9 | 7* | i | i | i | 113.5* | 0.42 | 83.3%* | 52.0%* | KCNQ1 APC inh=i
CCOC(=O)CSC1=C(C#N)C(c2ccco2)C(C(=O)Nc2cccc(C(F)(F)F)c2)=C(C)N1 (configuration not stated) | -13.9 | 8* | i | i | i | 145.0* | 0.393 | 124.7%* | + | KCNQ1 APC inh=i
CCc1nnc(NS(=O)(=O)c2ccc(N=Cc3c(C)[nH]n(-c4ccc(Cl)cc4)c3=O)cc2)s1 | -3.5 | i | i | i | i | x | x | x | x
COc1cc(OC)c(C(=O)N/N=C/c2ccoc2)cc1OC | -2.5 | i | i | i | i | x | x | x | x
CC[n+]1c(/C=C2\Sc3ccccc3N2C)ccc2cccc(C)c21 | -66.6 | 22* | i | i | i | + | 0.05* | i | i
Cc1ccc(-c2nnn(C(C)C(=O)N3c4ccccc4CCc4ccccc43)n2)cc1 (configuration not stated) | -5.5 | 6* | i | i | i | 135.0* | 0.422 | 92.0%* | 162.5%* | KCNQ1 APC inh=i
CSc1nsc(/C=C/Nc2ccc(C)cc2)c1C#N | -10.0 | 7* | i | i | i | 0.0 | 0.513 | i | 57.0%*
CCc1ccccc1Oc1ccc(S(=O)(=O)N2CCN(C)CC2)cn1 | -14.2 | i | i | i | i | x | x | x | x
O=[N+]([O-])c1ccc(-c2nc3ccc([N+](=O)[O-])cc3[nH]2)cc1 | -6.1 | i | i | i | i | x | x | x | x
